Laboratory results published in ChEMBL document CHEMBL1124186, “Synthesis and evaluation of tylosin-related macrolides modified at the aldehyde function: a new series of orally effective antibiotics” (1988).
Values after ≈ are worked out from the molar mass of the structure shown.

Experiments:
[1] = system: Collinsella aerofaciens; experiment: In vitro antimicrobial activity against anaerobic bacteria aerofaciens 1235; type: functional
[2] = system: Streptococcus viridans; experiment: In vitro antimicrobial activity against aerobic bacteria Streptococcus viridans 9943; type: functional
[3] = system: Enterococcus faecium; experiment: In vitro antimicrobial activity against Streptococcus faecium X66; type: functional, streptococcus fae-cium
[4] = system: Streptococcus; experiment: In vitro antimicrobial activity against aerobic bacteria Streptococcus D 9960; type: functional
[5] = system: Streptococcus pyogenes; experiment: Effective dose against Streptococcus pyogenes C203 when administered sc; type: functional
Summary of the method: (§1)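 Mouse protection test: infected mice were dosed twice, at 1 and 5 h postinfection, either subcutaneously or orally. […] The result is expressed as ED50 in mg/kg × 2.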

[6] = system: Clostridioides difficile; experiment: In vitro antimicrobial activity against anaerobic bacteria Clostridium difficile 2994; type: functional
[7] = system: Peptostreptococcus anaerobius; experiment: In vitro antimicrobial activity against anaerobic bacteria eubacterium peptostreptococcus anaerobius 1428,; type: functional
[8] = system: Bacteroides fragilis; experiment: In vitro antimicrobial activity against anaerobic bacteria bacteroides fragilis 1877; type: functional
[9] = system: Fusobacterium necrophorum; experiment: In vitro antimicrobial activity against anaerobic bacteria usobacterium necrophorum 6054A; type: functional
[10] = system: Haemophilus influenzae; experiment: In vitro antimicrobial activity against aerobic bacteria Haemophilus influenzae 76; type: functional
[11] = system: Prevotella melaninogenica; experiment: In vitro antimicrobial activity against anaerobic bacteria bacteroides melaninogenicus 2736; type: functional
[12] = system: Staphylococcus aureus; experiment: In vitro antimicrobial activity against aerobic bacteria Staphylococcus aureus X400; type: functional
[13] = system: Fusobacterium; experiment: In vitro antimicrobial activity against anaerobic bacteria fusobacterium symbiosum 1470; type: functional
[14] = system: Haemophilus parainfluenzae; experiment: In vitro antimicrobial activity against aerobic bacteria Haemophilus parainfluenzae 9796; type: functional
[15] = system: Streptococcus pneumoniae; experiment: In vitro antimicrobial activity against Streptococcus pneumoniae; type: functional
[16] = system: Staphylococcus aureus; experiment: In vitro antimicrobial activity against aerobic bacteria Staphylococcus aureus V135; type: functional
[17] = system: Streptococcus; experiment: In vitro antimicrobial activity against aerobic bacteria Streptococcus B 8; type: functional
[18] = system: Staphylococcus aureus; experiment: In vitro antimicrobial activity against aerobic bacteria Staphylococcus aureus 513E; type: functional
[19] = system: Haemophilus influenzae; experiment: In vitro antimicrobial activity against aerobic bacteria Haemophilus influenzae MX366,; type: functional
[20] = system: Streptococcus sanguinis; experiment: In vitro antimicrobial activity against aerobic bacteria Streptococcus sanguis MX132; type: functional
[21] = system: Staphylococcus aureus; experiment: In vitro antimicrobial activity against Staphylococcus aureus X1; type: functional
[22] = system: Clostridium septicum; experiment: In vitro antimicrobial activity against anaerobic bacteria clostridium septicum 1128; type: functional
[23] = system: Streptococcus; experiment: In vitro antimicrobial activity against aerobic bacteria Streptococcus D 8043; type: functional
[24] = system: Staphylococcus epidermidis; experiment: In vitro antimicrobial activity against Staphylococcus epidermidis EPI1; type: functional
[25] = system: Bacteroides thetaiotaomicron; experiment: In vitro antimicrobial activity against anaerobic bacteria bacteroides thetaiotaomicron 1438; type: functional
[26] = system: Streptococcus; experiment: In vitro antimicrobial activity against aerobic bacteria Streptococcus G Kruder; type: functional; conditions: Streptococcus; read-out: MIC
[27] = system: Chlamydia trachomatis; experiment: In vitro antimicrobial activity against chlamydia trachomatis.; type: functional
[28] = system: Streptococcus pyogenes; experiment: Antimicrobial activity against Streptococcus pyogenes C203; type: functional
[29] = system: Prevotella melaninogenica; experiment: In vitro antimicrobial activity against anaerobic bacteria bacteroides melaninogenicus 1856,; type: functional
[30] = system: Haemophilus influenzae; experiment: In vitro antimicrobial activity against aerobic bacteria Haemophilus influenzae 465; type: functional
[31] = system: Streptococcus pyogenes; experiment: In vitro antimicrobial activity against Streptococcus pyogenes C203; type: functional
[32] = system: Streptococcus pyogenes; experiment: In vivo effective dose against experimental infections in rodent caused by Streptococcus pyogenes C203 when administered orally; type: functional; conditions: po
[33] = system: Staphylococcus epidermidis; experiment: In vitro antimicrobial activity against aerobic bacteria Streptococcus epi 270; type: functional
[34] = system: Eikenella corrodens; experiment: In vitro antimicrobial activity against anaerobic bacteria bacteroides corrodens 1874; type: functional
[35] = system: Anaerococcus prevotii; experiment: In vitro antimicrobial activity against anaerobic bacteria peptococcus prevoti 1281; type: functional
[36] = system: Bacteroides fragilis; experiment: In vitro antimicrobial activity against anaerobic bacteria bacteroides fragilis 1936B,; type: functional
[37] = system: Staphylococcus aureus; experiment: In vitro antimicrobial activity against aerobic bacteria Staphylococcus aureus V140,; type: functional
[38] = system: Streptococcus pyogenes; experiment: Effective dose against Streptococcus pyogenes administered orally; type: functional; conditions: po; summary of the method: as §1
[39] = In vitro antimicrobial activity against anaerobic bacteria peptostreptococcus intermedius 1264; type: functional
[40] = system: Phocaeicola vulgatus; experiment: In vitro antimicrobial activity against anaerobic bacteria bacteroides vulgatus 1211; type: functional
[41] = system: Streptococcus pyogenes; experiment: In vivo effective dose against experimental infections in rodent caused by Streptococcus pyogenes C203 when administered sc; type: functional
[42] = system: Streptococcus; experiment: In vitro antimicrobial activity against aerobic bacteria Streptococcus C 24; type: functional
[43] = system: Streptococcus; experiment: In vitro antimicrobial activity against aerobic bacteria Streptococcus D 2041; type: functional
[44] = system: Staphylococcus epidermidis; experiment: In vitro antimicrobial activity against aerobic bacteria Streptococcus epi 222; type: functional
[45] = system: Bacteroides fragilis; experiment: In vitro antimicrobial activity against anaerobic bacteria bacteroides fragilis 111; type: functional
[46] = system: Streptococcus pneumoniae; experiment: In vitro antimicrobial activity against aerobic bacteria Streptococcus pneumoniae B1-438; type: functional, streptococcus pneum
[47] = system: Staphylococcus aureus; experiment: In vitro antimicrobial activity against aerobic bacteria Staphylococcus aureus V41; type: functional
[48] = system: Clostridium perfringens; experiment: In vitro antimicrobial activity against anaerobic bacteria clostridium perfringens 81,; type: functional
[49] = system: Cutibacterium acnes; experiment: In vitro antimicrobial activity against anaerobic bacteria propionibacterium acnes 79; type: functional
[50] = system: Peptoniphilus asaccharolyticus; experiment: In vitro antimicrobial activity against anaerobic bacteria peptococcus asaccharolyticus 1302; type: functional
[51] = system: Haemophilus influenzae; experiment: In vitro antimicrobial activity against Haemophilus influenzae.; type: functional
[52] = system: Streptococcus; experiment: In vitro antimicrobial activity against aerobic bacteria Streptococcus B 5; type: functional

For `CC[C@H]1OC(=O)C[C@@H](O)[C@H](C)[C@@H](O[C@@H]2O[C@H](C)[C@@H](O[C@H]3C[C@@](C)(O)[C@@H](O)[C@H](C)O3)[C@H](N(C)C)[C@H]2O)[C@@H](CC=O)C[C@@H](C)C(=O)/C=C/C(C)=C/[C@@H]1CO[C@@H]1O[C@H](C)[C@@H](O)[C@@H](OC)[C@H]1OC` [TYLOSIN], the MIC [1] was 0.12 µg/mL (≈ 0.131 µM), the MIC [2] was > 128 µg/mL and the MIC [3] was 2 µg/mL (≈ 2.18 µM). The MIC [4] was 1 µg/mL (≈ 1.09 µM), the ED50 [5] was 0.5 mg/kg and the MIC [6] was 1 µg/mL (≈ 1.09 µM). The MIC [7] was 8 µg/mL (≈ 8.73 µM), the MIC [8] was 1 µg/mL (≈ 1.09 µM) and the MIC [9] was 0.5 µg/mL (≈ 0.546 µM). For the same molecule, the MIC [10] was 16 µg/mL (≈ 17.5 µM), the MIC [11] was < 0.03 µg/mL and the MIC [12] was 1 µg/mL (≈ 1.09 µM). For the same molecule, the MIC [13] was < 0.03 µg/mL, the MIC [14] was 16 µg/mL (≈ 17.5 µM) and the MIC [15] was 0.25 µg/mL (≈ 0.273 µM). The MIC [16] was 1 µg/mL (≈ 1.09 µM), the MIC [17] was 1 µg/mL (≈ 1.09 µM) and the MIC [18] was 1 µg/mL (≈ 1.09 µM). It also gave an MIC [19] of 16 µg/mL (≈ 17.5 µM), an MIC [20] of 0.5 µg/mL (≈ 0.546 µM) and an MIC [21] of 0.5 µg/mL (≈ 0.546 µM). The MIC [22] was 0.5 µg/mL (≈ 0.546 µM), the MIC [23] was 1 µg/mL (≈ 1.09 µM) and the MIC [24] was 1 µg/mL (≈ 1.09 µM). The MIC [25] was 1 µg/mL (≈ 1.09 µM), the MIC [26] was 0.25 µg/mL (≈ 0.273 µM) and the MIC [27] was 0.25 µg/mL (≈ 0.273 µM). The MIC [28] was 0.25 µg/mL (≈ 0.273 µM), the MIC [29] was 0.25 µg/mL (≈ 0.273 µM) and the MIC [30] was 32 µg/mL (≈ 34.9 µM). The MIC [31] was 0.25 µg/mL (≈ 0.273 µM), the ED50 [32] was 42 mg/kg and the MIC [33] was > 128 µg/mL. For the same molecule, the MIC [34] was 1 µg/mL (≈ 1.09 µM), the MIC [35] was 8 µg/mL (≈ 8.73 µM) and the MIC [36] was 1 µg/mL (≈ 1.09 µM). For the same molecule, the MIC [37] was 1 µg/mL (≈ 1.09 µM), the ED50 [38] was 0.5 mg/kg and the MIC [39] was 0.5 µg/mL (≈ 0.546 µM). The MIC [40] was 1 µg/mL (≈ 1.09 µM), the ED50 [41] was 1.3 mg/kg and the MIC [42] was 0.25 µg/mL (≈ 0.273 µM). For the same molecule, the MIC [43] was 1 µg/mL (≈ 1.09 µM), the MIC [44] was 0.25 µg/mL (≈ 0.273 µM) and the MIC [45] was 0.5 µg/mL (≈ 0.546 µM). The MIC [46] was > 128 µg/mL, the MIC [47] was 1 µg/mL (≈ 1.09 µM) and the MIC [48] was 0.25 µg/mL (≈ 0.273 µM). For the same molecule, the MIC [49] was 0.5 µg/mL (≈ 0.546 µM), the MIC [50] was 0.06 µg/mL (≈ 0.0655 µM) and the MIC [51] was 16 µg/mL (≈ 17.5 µM). It also gave an MIC [52] of 1 µg/mL (≈ 1.09 µM).
